Reference: ChEMBL document CHEMBL1149177, “Meta-substituted aryl(thio)ethers as potent partial agonists (or antagonists) for the histamine H3 receptor lacking a nitrogen atom in the side chain” (J Med Chem, 2004)

Assays:
Mus musculus [1] = test: In vivo inhibition of brain N-methyl-histamine formation in mice when administered perorally in presence of oxalate salt; assay type: functional; settings: po
Outline: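 Male Swiss mice (18–22 g), groups of 6–12, given oxalate salt orally as solution or suspension in 1% methylcellulose. Cerebral cortex taken 90 min after dosing, homogenized in ice-cold 0.4 N perchloric acid. Nτ-methylhistamine measured by radioimmunoassay. Agonist maximal effect referenced to imetit 10 mg/kg; antagonist maximal effect referenced to thioperamide 10 mg/kg. ED50 given as free base.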

Histamine H3 receptor = Histamine H3 receptor (Rattus norvegicus, UniProt Q9QYN8); test: In vitro inhibitory activity against histamine H3 receptor using [3H]histamine as radioligand from rat cerebral cortex synaptosomes; assay type: subcellular, Brain
Chain of Histamine H3 receptor (Q9QYN8 whole entry): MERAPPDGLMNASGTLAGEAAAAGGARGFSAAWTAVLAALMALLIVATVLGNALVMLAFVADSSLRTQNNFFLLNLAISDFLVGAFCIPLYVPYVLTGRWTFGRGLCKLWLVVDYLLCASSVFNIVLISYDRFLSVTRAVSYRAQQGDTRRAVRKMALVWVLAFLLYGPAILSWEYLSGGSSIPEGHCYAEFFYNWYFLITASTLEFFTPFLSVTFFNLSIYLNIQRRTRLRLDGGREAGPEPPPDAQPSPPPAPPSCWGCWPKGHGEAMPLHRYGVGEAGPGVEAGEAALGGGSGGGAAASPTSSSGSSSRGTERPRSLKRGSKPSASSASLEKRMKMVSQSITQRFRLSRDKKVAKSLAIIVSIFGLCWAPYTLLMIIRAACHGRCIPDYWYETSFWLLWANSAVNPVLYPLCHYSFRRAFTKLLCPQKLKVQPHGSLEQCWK
Outline: (§1)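 Rat cerebral cortex synaptosomes preincubated 30 min at 37 °C with L-[3H]histidine to label histamine stores; K+-evoked depolarization-induced [3H]histamine release measured. Intrinsic activity taken as maximal inhibition by test substance relative to that from histamine (1 μM). Antagonism read as blockade of the histamine effect, expressed as Ki.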

Mus musculus [2] = species: Mus musculus; test: Intrinsic activity was determined inhibition of brain N-mehtylhistamine formation in mice relative to imetit; assay type: functional
Outline: (§2)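 Oxalate salt given orally as solution or suspension in 1% methylcellulose to groups of 6–12 male Swiss mice (18–22 g); doses 0.15–30 mg/kg. Cerebral cortex taken 90 min later, homogenized in ice-cold 0.4 N perchloric acid, Nτ-methylhistamine measured by radioimmunoassay. Agonist maxima referenced to imetit 10 mg/kg; antagonist maxima to thioperamide 10 mg/kg; ED50 as free base.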

[3] = target: Histamine H3 receptor (Cavia porcellus) (UniProt Q9JI35); test: Tested for activity of compound against histamine H3 receptor in guinea pig ileum; Antagonist; assay type: functional, tissue-based; settings: filed as antagonist
Chain of Histamine H3 receptor (Cavia porcellus) (Q9JI35 whole entry): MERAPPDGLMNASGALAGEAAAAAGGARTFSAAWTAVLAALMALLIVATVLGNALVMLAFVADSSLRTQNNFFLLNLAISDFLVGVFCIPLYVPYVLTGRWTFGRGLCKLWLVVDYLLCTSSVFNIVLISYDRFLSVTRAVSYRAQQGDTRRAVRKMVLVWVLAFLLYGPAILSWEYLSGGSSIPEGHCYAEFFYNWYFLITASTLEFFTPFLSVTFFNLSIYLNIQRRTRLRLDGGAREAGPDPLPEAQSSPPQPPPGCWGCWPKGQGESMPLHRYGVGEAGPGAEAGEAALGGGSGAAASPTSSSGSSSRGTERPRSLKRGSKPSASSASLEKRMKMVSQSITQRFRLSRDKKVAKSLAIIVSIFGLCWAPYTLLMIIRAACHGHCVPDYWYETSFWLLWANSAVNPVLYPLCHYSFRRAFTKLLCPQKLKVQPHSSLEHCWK

Cavia porcellus = species: Cavia porcellus; test: Tested for activity of compound against neurogenic contractions of guinea pig jejunum; Potent antagonist; assay type: functional; settings: filed as antagonist
[4] = target: Histamine H3 receptor (Mus musculus) (UniProt P58406); test: Activity against Histamine H3 receptor mediated inhibition of [3H]norepinephrine release from mouse brain; Partial agonist; assay type: functional; settings: filed as partial agonist
Chain of Histamine H3 receptor (Mus musculus) (P58406 whole entry): as the sequence (Q9QYN8 whole entry) above, with T15A, A286T, A290G, R387H, I389V counted along it

[5] = target: Histamine H3 receptor (Cavia porcellus) (UniProt Q9JI35); test: In vitro activity against histamine H3 receptor in guinea pig ileum; Antagonist; assay type: functional, tissue-based; settings: filed as antagonist
[6] = target: Histamine H3 receptor (Homo sapiens) (UniProt Q9Y5N1); test: Tested in vivo for activity against histamine H3 receptor; Full agonist; assay type: functional, organism-based; settings: filed as agonist; outline: as §2
Chain of Histamine H3 receptor (Homo sapiens) (Q9Y5N1 whole entry): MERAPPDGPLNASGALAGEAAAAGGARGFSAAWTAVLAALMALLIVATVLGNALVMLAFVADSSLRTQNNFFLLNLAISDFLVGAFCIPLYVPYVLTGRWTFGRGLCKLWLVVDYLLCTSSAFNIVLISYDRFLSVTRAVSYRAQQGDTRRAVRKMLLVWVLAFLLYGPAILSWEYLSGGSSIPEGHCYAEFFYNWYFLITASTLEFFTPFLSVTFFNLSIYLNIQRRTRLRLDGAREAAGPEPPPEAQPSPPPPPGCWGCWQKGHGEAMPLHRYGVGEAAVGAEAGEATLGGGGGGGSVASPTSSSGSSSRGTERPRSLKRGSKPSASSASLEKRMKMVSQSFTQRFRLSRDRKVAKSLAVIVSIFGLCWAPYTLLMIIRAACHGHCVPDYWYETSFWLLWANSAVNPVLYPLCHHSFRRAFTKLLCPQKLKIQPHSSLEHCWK

[7] = target: Histamine H3 receptor (Rattus norvegicus) (UniProt Q9QYN8); test: In vitro activity against histamine H3 receptor in rat synaptosomes; Partial agonist; assay type: functional, subcellular; settings: Brain; filed as partial agonist; outline: as §1
Chain of Histamine H3 receptor (Rattus norvegicus) (Q9QYN8 whole entry): as the sequence (Q9QYN8 whole entry) above

Mus musculus [8] = test: In vivo Intrinsic activity inhibition of brain N-mehtylhistamine formation in mice relative to imetit; Antagonist.; assay type: functional; outline: as §2
[9] = target: Histamine H3 receptor (Homo sapiens) (UniProt Q9Y5N1); test: Tested for activity against histamine H3 receptor; Weak antagonist; assay type: functional; settings: filed as antagonist
[10] = target: Histamine H3 receptor (Rattus norvegicus) (UniProt Q9QYN8); test: In vitro intrinsic activity against histamine H3 receptor using [3H]histamine as radioligand from rat cerebral cortex synaptosomes with respect to histamine; assay type: subcellular; settings: Brain; outline: as §1
[11] = target: Histamine H3 receptor (Homo sapiens) (UniProt Q9Y5N1); test: Agonistic activity against histamine H3 receptor; Partial agonist; assay type: functional; settings: filed as partial agonist
[12] = target: Histamine H3 receptor (Rattus norvegicus) (UniProt Q9QYN8); test: In vitro intrinsic activity against histamine H3 receptor using [3H]histamine as radioligand from rat cerebral cortex synaptosomes with respect to histamine; No detectable agonism.; assay type: functional, subcellular; settings: Brain; outline: as §1
Rattus norvegicus = species: Rattus norvegicus; test: In vitro effective concentration of compound required to reduce histamine release from rat synaptosomes; assay type: functional; settings: Brain; outline: as §1
[13] = target: Histamine H3 receptor (Mus musculus) (UniProt P58406); test: Tested for activity against histamine H3 receptor in vivo in mice; Weak agonist; assay type: functional, organism-based; settings: filed as partial agonist; outline: as §2

In the case of Cc1cccc(OCCCc2cnc[nH]2)c1, the ED50 (Mus musculus [1]) is reported as > 10 mg/kg and the Ki (Histamine H3 receptor) is reported as 0.037 µM.

In the case of FC(F)(F)c1cccc(OCCCCc2c[nH]cn2)c1, the Intrinsic activity (Mus musculus [2]) is reported as 0.7.

CC(C)CNC(=O)OCCCc1c[nH]cn1 was tested, and the Activity [3] was “Antagonist”.

N#Cc1cccc(OCCCc2cnc[nH]2)c1 was tested, and the ED50 (Mus musculus [1]) was > 10 mg/kg and the Ki (Histamine H3 receptor) was 0.108 µM.

With c1nc(CC2CCNCC2)c[nH]1 the Activity (Cavia porcellus) was “Antagonist” and the Activity [4] was “Partial agonist”.

CC(C)(C)CNC(=O)OCCCc1c[nH]cn1 was tested, and the Activity [3] was “Antagonist”.

In the case of NCC[C@@H]1C[C@@H]1c1c[nH]cn1, the Activity (Cavia porcellus) is reported as “Antagonist” and the Activity [4] is reported as “Partial agonist”.

In the case of CC(C)CCOCCCc1c[nH]cn1, the Activity [5] is reported as “Antagonist”, the Activity [6] is reported as “Agonist” and the Activity [7] is reported as “Partial agonist”.

With C[C@H]1NCC[C@@H]1c1c[nH]cn1 the Activity (Cavia porcellus) was “Antagonist” and the Activity [4] was “Partial agonist”.

NCCCCCc1c[nH]cn1 was tested, and the Activity (Cavia porcellus) was “Antagonist” and the Activity [4] was “Partial agonist”.

In the case of FC(F)(F)c1cccc(OCCc2c[nH]cn2)c1, the ED50 (Mus musculus [1]) is reported as < 10 mg/kg, the Intrinsic activity (Mus musculus [8]) is reported as 0 and the Ki (Histamine H3 receptor) is reported as 0.018 µM.

With CC(C)NC(=O)OCCCc1c[nH]cn1 the Activity [3] was “Antagonist” and the Activity [9] was “Partial antagonist”.

O=[N+]([O-])c1cccc(OCCCc2c[nH]cn2)c1 gave an ED50 (Mus musculus [1]) of 1.1 mg/kg, an Intrinsic activity (Mus musculus [2]) of 0.61 and an Intrinsic activity [10] of 0.1.

FC(F)(F)c1ccc(OCCCc2c[nH]cn2)cc1 showed an ED50 (Mus musculus [1]) of 0.6 mg/kg and an Intrinsic activity (Mus musculus [2]) of 0.

c1ccc(OCCCc2c[nH]cn2)cc1 was tested, and the ED50 (Mus musculus [1]) was > 10 mg/kg.

For FC(F)(F)c1ccccc1OCCCc1c[nH]cn1, the ED50 (Mus musculus [1]) was > 10 mg/kg and the Ki (Histamine H3 receptor) was ~0.5 µM.

In the case of Brc1cccc(OCCCc2cnc[nH]2)c1, the Ki (Histamine H3 receptor) is reported as 0.019 µM.

NC[C@H]1CC[C@H](c2c[nH]cn2)O1 was tested, and the Activity (Cavia porcellus) was “Antagonist” and the Activity [4] was “Partial agonist”.

Compound CC(C)(C)c1cccc(OCCCc2c[nH]cn2)c1 has an ED50 (Mus musculus [1]) of 0.8 mg/kg, an Intrinsic activity (Mus musculus [2]) of 0.78 and an Intrinsic activity [10] of 0.28.

N=C(N)CCCc1c[nH]cn1 was tested, and the Activity (Cavia porcellus) was “Antagonist” and the Activity [4] was “Partial agonist”.

Ic1ccc(COCCCc2c[nH]cn2)cc1 was tested, and the Activity [11] was “Partial agonist”.

With N=C(N)SCCc1c[nH]cn1 the Activity (Cavia porcellus) was “Antagonist” and the Activity [4] was “Partial agonist”.

For Brc1cccc(OCCCc2c[nH]cn2)c1, the ED50 (Mus musculus [1]) was > 10 mg/kg and the Intrinsic activity [12] was < 0.1.

In the case of C[C@@H](N)Cc1c[nH]cn1, the Activity (Cavia porcellus) is reported as “Antagonist” and the Activity [4] is reported as “Partial agonist”.

In the case of CC(=O)c1cccc(OCCCc2cnc[nH]2)c1, the Ki (Histamine H3 receptor) is reported as 0.02 µM.

Compound CCc1cccc(OCCCc2cnc[nH]2)c1 has a Ki (Histamine H3 receptor) of 0.015 µM.

For CC(C)(C)CCOCCCc1c[nH]cn1, the Activity [6] was “Agonist”.

With CC(=O)c1cccc(OCCCc2c[nH]cn2)c1 the ED50 (Mus musculus [1]) was 0.4 mg/kg, the Intrinsic activity (Mus musculus [2]) was 0.9 and the Intrinsic activity [10] was 0.15.

With O=[N+]([O-])c1cccc(OCCCc2cnc[nH]2)c1 the Ki (Histamine H3 receptor) was 0.0094 µM.

With FC(F)(F)c1cccc(OCCCc2c[nH]cn2)c1 the ED50 (Mus musculus [1]) was 0.6 mg/kg, the Intrinsic activity (Mus musculus [2]) was 1 and the EC50 (Rattus norvegicus) was 0.098 µM. For the same compound, the Intrinsic activity [12] was 0.4 and the Ki (Histamine H3 receptor) was 0.0084 µM.

With FC(F)(F)c1cccc(SCCCc2c[nH]cn2)c1 the ED50 (Mus musculus [1]) was > 10 mg/kg and the Ki (Histamine H3 receptor) was 0.038 µM.

With CC(C)(C)NC(=O)OCCCc1c[nH]cn1 the Activity [13] was “Partial agonist” and the Activity [3] was “Antagonist”.

Work on N#Cc1ccc(OCCCc2c[nH]cn2)cc1 yielded an ED50 (Mus musculus [1]) of 0.54 mg/kg and an Intrinsic activity (Mus musculus [2]) of 0.

FC(F)(F)c1cc(OCCCc2c[nH]cn2)cc(C(F)(F)F)c1 showed an ED50 (Mus musculus [1]) of 4.8 mg/kg, an Intrinsic activity (Mus musculus [2]) of 0 and a Ki (Histamine H3 receptor) of 0.116 µM.

For FC(F)(F)c1cccc(CCCCc2c[nH]cn2)c1, the ED50 (Mus musculus [1]) was 6.5 mg/kg, the Intrinsic activity (Mus musculus [2]) was 0 and the Ki (Histamine H3 receptor) was 0.038 µM.

Work on S=C(NC1CCCCC1)N1CCC(c2cnc[nH]2)CC1 [THIOPERAMIDE] yielded an ED50 (Mus musculus [1]) of 1 mg/kg.

For CC(NC(=O)OCCCc1c[nH]cn1)C(C)(C)C (stereo not drawn), the Activity [3] was “Antagonist”.

In the case of CCc1cccc(OCCCc2c[nH]cn2)c1, the ED50 (Mus musculus [1]) is reported as ~1 mg/kg, the Intrinsic activity (Mus musculus [2]) is reported as 0.85 and the Intrinsic activity [10] is reported as 0.2.

Work on FC(F)(F)c1cccc(SCCc2c[nH]cn2)c1 yielded an ED50 (Mus musculus [1]) of 0.94 mg/kg, an Intrinsic activity (Mus musculus [2]) of 0.7 and an Intrinsic activity [10] of 0.4.

In the case of CC(C)c1cccc(OCCCc2cnc[nH]2)c1, the Ki (Histamine H3 receptor) is reported as 0.029 µM.

Compound CC(C)c1cccc(OCCCc2c[nH]cn2)c1 has an ED50 (Mus musculus [1]) of 0.5 mg/kg, an Intrinsic activity (Mus musculus [2]) of 0.82 and an Intrinsic activity [10] of 0.3.

In the case of CC(C)(C)c1cccc(OCCCc2cnc[nH]2)c1, the Ki (Histamine H3 receptor) is reported as 0.022 µM.
